These results are taken from PubChem BioAssay.

Structures are written as SMILES. Calls of active or inactive are those of the source.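 Rule for the calls, unless noted: active = inhibition at or above 50% at 10 µM; inactive = inhibition below 50%.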

Test [1] in a line: inhibitors of TNFa-induced NFkB p65 translocation, primary screen, imaging, HUVEC, MLSMR starter and 10KST1 sets (AID 438;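 active = inhibition above 20% together with a positive visual image hit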;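 note: compound added about 3h40 before a 20 min TNFalpha stimulation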;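 for inhibition: signal is the nuclear over cytoplasmic p65 intensity ratio per well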). Conditions: HUVEC TNFa-induced p65 nuclear translocation; cell count: measured here: nuclei count (cytotoxicity indicator), at 2.08 µM; inhibition: at 2 µM, stronger effect = higher value, 0% TNFa-plus-vehicle, 100% no-TNFa wells.
Test [2] in a line: inhibitors of mutant huntingtin aggregation, primary screen, imaging, exon1htt(103Q)mCFP cells, high-content imaging (AID 483;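 active = visual image review flags a hit and inhibition of aggregation exceeds 20%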;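 note: compound exposure lasted 3 days before fixation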;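 for nuclei count: percent of the per-plate median nuclei count of sample wells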). Conditions: exon1htt(103Q)mCFP cell line, aggregate imaging, at 2 µM; inhibition of aggregation: stronger effect = higher value; nuclei count: measured here: cell count, toxicity.
Test [3] is described as follows: inhibitors of E-selectin induction by TNFa, primary screen, imaging, HUVEC, immunofluorescence, MLSMR starter and 10KST1 sets (AID 487;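 active = visually confirmed hit in the image check and inhibition above 20%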;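 for inhibition: signal is fraction of cell area covered by stained E-selectin grains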;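 for nuclei count: 100% = median nuclei count of all wells on the same plate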). The settings on record: HUVEC TNFalpha-induced E-selectin immunofluorescence imaging, at 2 µM; inhibition: stronger effect = higher value; nuclei count: measured here: cell number, toxicity.
The target of test [4] is Voltage-gated potassium channel subunit beta-2 (Rattus norvegicus) (UniProt P62483). Nature of the test: KvBeta enzyme negative modulators, primary screen, biochemical, NADPH fluorescence (AID 622;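 active = fluorescence slope higher than the sample average by over 3 SD, cut at about -0.22 in these data, passing the limit was not always enough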;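 note: slope of raw intensity against log time taken from 70 to 1610 s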). The settings on record: recombinant KvBeta, 4-cyanobenzaldehyde reduction, at 10 µM, stronger effect = higher value.
Sequence of Voltage-gated potassium channel subunit beta-2 (Rattus norvegicus) (P62483 whole entry, looked up): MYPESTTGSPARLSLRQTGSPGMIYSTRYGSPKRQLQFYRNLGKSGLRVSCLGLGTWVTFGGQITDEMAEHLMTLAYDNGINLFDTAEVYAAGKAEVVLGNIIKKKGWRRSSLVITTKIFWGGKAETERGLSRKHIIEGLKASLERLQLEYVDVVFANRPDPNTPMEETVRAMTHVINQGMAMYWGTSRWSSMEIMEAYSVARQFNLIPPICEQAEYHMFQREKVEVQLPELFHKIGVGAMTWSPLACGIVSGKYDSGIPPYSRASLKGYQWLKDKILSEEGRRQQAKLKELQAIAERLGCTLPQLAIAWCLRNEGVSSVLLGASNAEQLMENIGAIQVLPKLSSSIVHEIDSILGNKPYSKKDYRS
For test [5] the target is unchanged. Kind of test: KvBeta positive modulators, primary screen, biochemical, NADPH fluorescence (AID 623;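 active = NADPH fluorescence slope more negative than the mean of all samples by about 3 SD, 99.7% confidence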;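 note: fluorescence intensity change per second fitted from 20 to 320 s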). Conditions: Recombinant KvBeta, NADPH fluorescence decrease slope, 10 min; at 10 µM; stronger effect = lower value.
Test [6] concerns the target Muscarinic acetylcholine receptor M4 (Homo sapiens) (UniProt P08173). Nature of the test: compounds altering M4/GIRK thallium flux, either direction, primary screen, M4 allosteric agonist project, cell-based, HEK293 M4/GIRK, BTC-AM (AID 625;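 active = fluorescence slope after compound addition differing from the mean of all tested samples at 99.7% confidence, mostly higher but some lower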;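 note: thallium influx through GIRK channels coupled to M4 in HEK293 cells with BTC-AM dye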). Conditions: at 10 µM, actives lie on both sides. Put shortly: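 assay system = HEK293 cells with M4 receptor and GIRK channels | medium = pH 7.3 thallium assay buffer | doses = 10 µM final, single point | timing = cells overnight at 37 °C, BTC-AM loading 1 h, reads 2 min total | signal = BTC-AM fluorescence, 1 Hz kinetic reads | read-out = post-addition slope, 15–24 s, of baseline-normalized fluorescence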

Test [7] in a line: inhibitors of Sendai virus-induced IRF3 signaling, primary screen, TLR/RLR signaling modifier project, cell-based, Sendai virus stimulus, luciferase, 10K MLSCN set (AID 602276).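 Note: firefly luciferase from ISG56 promoter only with Renilla not read in this screen; 0% = Sendai virus plus DMSO and 100% = medium plus DMSO without virus.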 The settings on record: HEK293 RL24 IRF3 luciferase reporter, at 10 µM, stronger effect = higher value. In general terms: Reporter assays use an easily measured gene product as a stand-in for the process of interest.

The nature of test [8]: inhibitors of poly I:C-induced TLR3 signaling, primary screen, cell-based, poly I:C stimulus, luciferase, 10K MLSCN set (AID 602277;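 active = inhibition of the reporter signal at or above 50%; inactive = inhibition below 50%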). Conditions: HEK293-TLR3 RL24 IRF3 luciferase reporter, at 10 µM, stronger effect = higher value.

As usually defined, the inhibition is the change of the read-out against control, counted positive when it falls.

Sequence of Muscarinic acetylcholine receptor M4 (Homo sapiens) (P08173 whole entry, looked up): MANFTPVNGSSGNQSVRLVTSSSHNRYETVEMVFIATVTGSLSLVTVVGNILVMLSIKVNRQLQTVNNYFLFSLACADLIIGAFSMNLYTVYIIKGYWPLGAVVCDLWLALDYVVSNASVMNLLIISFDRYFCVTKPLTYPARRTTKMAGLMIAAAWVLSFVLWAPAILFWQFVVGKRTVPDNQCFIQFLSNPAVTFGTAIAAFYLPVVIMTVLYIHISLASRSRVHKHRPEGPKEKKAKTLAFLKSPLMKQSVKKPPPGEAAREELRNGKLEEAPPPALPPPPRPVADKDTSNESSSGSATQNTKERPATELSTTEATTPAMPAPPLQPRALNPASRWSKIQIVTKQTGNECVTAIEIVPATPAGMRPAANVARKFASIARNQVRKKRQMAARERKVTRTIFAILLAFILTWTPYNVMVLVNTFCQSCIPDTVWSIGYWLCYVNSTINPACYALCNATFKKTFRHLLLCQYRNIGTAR

Take `COc1ccc(-c2noc(C3CCCN(C(=O)CCc4ccccc4)C3)n2)cc1` (centres undefined): the cell count in test [1] came to 383. In addition, the inhibition is -3.5% (inactive) in test [1], -83.2% (inactive) in test [3], 12.3% (inactive) in test [7] and 1.57% (inactive) in test [8]. For the same molecule, in test [2], the inhibition of aggregation is 18.4% (inactive). Further, the nuclei count came out at 101% in test [2] and 57.8% in test [3]. Moreover, the fluorescence slope in test [4] was -0.454 (inactive); in test [6], 0.00551 (inactive). Also, in test [5], the NADPH fluorescence slope is -5e-06 (inactive).
`CCCn1c2c(c(O)c(C(=O)Nc3ccc(C)cn3)c1=O)CCCC2`: the cell count in test [1] is 483. The inhibition was 9.8% (inactive) in test [1], -7.5% (inactive) in test [3], 6.86% (inactive) in test [7] and 10.7% (inactive) in test [8]. In test [2], the inhibition of aggregation was -6.3% (inactive). Further, the nuclei count in test [2] was 96.3%; in test [3], 91.3%. Further, the fluorescence slope in test [4] was -0.546 (inactive); in test [6], 0.00777 (inactive). Also, the NADPH fluorescence slope in test [5] is -6e-05 (inactive).
On to `CCCS(=O)(=O)N1CCC(C(=O)N2CCCC2)CC1`, for which the cell count in test [1] was 657. Moreover, the inhibition in test [1] was -9.9% (inactive); in test [3], -70.4% (inactive); in test [7] it was 18.9% (inactive); in test [8], 8.55% (inactive). Further, the inhibition of aggregation in test [2] was -6.5% (inactive). Besides, the nuclei count turned out to be 96.1% in test [2] and 107% in test [3]. In addition, the figures for the fluorescence slope in test [4] and in test [6] were -0.611 (inactive) and 0.00435 (inactive), respectively. Moreover, the NADPH fluorescence slope in test [5] was -8.1e-06 (inactive).
Consider `c1ccc(-c2noc(C34CC5CC(CC(C5)C3)C4)n2)nc1`, for which the cell count in test [1] came out at 362. Also, the inhibition in test [1] was 10.2% (inactive); in test [3], -53.7% (inactive); in test [7], -32.9% (inactive); in test [8], -64.6% (inactive). In test [2], the inhibition of aggregation was 17.1% (inactive). Besides, the nuclei count in test [2] turned out to be 98.3%; in test [3], 102%. Further, the results for the fluorescence slope in test [4] and in test [6] were -0.554 (inactive) and 0.00439 (inactive), respectively. Moreover, the NADPH fluorescence slope in test [5] was -0.00016 (inactive).
As for `Cc1ccc(-n2nnnc2SCC(=O)N2CCN(C(=O)c3ccco3)CC2)c(C)c1`, in test [1], the cell count was 731. The inhibition in test [1] was -4.4% (inactive); in test [3] it was -5.5% (inactive); in test [7] it was 1.61% (inactive); in test [8], 10.6% (inactive). For the same molecule, the inhibition of aggregation in test [2] was 27.6% (inactive). Further, the values for the nuclei count in test [2] and in test [3] were 91% and 109%, respectively. The fluorescence slope was -0.568 (inactive) in test [4] and 0.00555 (inactive) in test [6]. Also, the NADPH fluorescence slope in test [5] is -5.4e-05 (inactive).
`CCCc1cc(=O)n2[nH]c(-c3ccc(Br)cc3)cc2n1`: the cell count in test [1] was determined as 320. Besides, the inhibition in test [1] was 1.7% (inactive); in test [3], -27.5% (inactive); in test [7], -22.4% (inactive); in test [8], -15.4% (inactive). Further, the inhibition of aggregation in test [2] is -4.6% (inactive). Also, the nuclei count in test [2] stood at 98.8%; in test [3], 119%. Further, the fluorescence slope in test [4] was -0.473 (inactive); in test [6] it was 0.00575 (inactive). The NADPH fluorescence slope in test [5] is -2.2e-05 (inactive).
On to `CC(=O)Nc1nc(-c2ccccc2)nc(C)c1C(C)=O`, for which the cell count in test [1] worked out at 366. Moreover, the inhibition was 8% (inactive) in test [1], 32.4% (inactive) in test [3], -8.51% (inactive) in test [7] and 2.89% (inactive) in test [8]. In test [2], the inhibition of aggregation is 15% (inactive). Also, the nuclei count in test [2] was 88.5%; in test [3], 87.6%. Further, the results for the fluorescence slope in test [4] and in test [6] were -0.572 (inactive) and 0.0072 (inactive), respectively. Further, the NADPH fluorescence slope in test [5] was 2e-05 (inactive).
`CC(=O)N1C(=O)C2(Nc3ccccc3N2)c2ccccc21`: in test [1], the cell count was found to be 406. Also, the inhibition is -4.3% (inactive) in test [1], 20.6% (inactive) in test [3], -8.46% (inactive) in test [7] and 9.54% (inactive) in test [8]. Also, the inhibition of aggregation in test [2] is 6.4% (inactive). In addition, the nuclei count in test [2] and in test [3] was 108% each time. Moreover, the results for the fluorescence slope in test [4] and in test [6] were -0.283 (inactive) and 0.00603 (inactive), respectively. Besides, in test [5], the NADPH fluorescence slope is -1.3e-05 (inactive).
Turning to `O=C(O)C1CC(=O)N(Cc2ccccc2)C1` (centres undefined), the cell count in test [1] worked out at 398. Moreover, the inhibition in test [1] is -1.8% (inactive); in test [3], -43.7% (inactive); in test [7], 16.7% (inactive); in test [8], 17% (inactive). Moreover, the inhibition of aggregation in test [2] is -0.4% (inactive). Besides, the nuclei count is 110% in test [2] and 127% in test [3]. In addition, the fluorescence slope is -0.526 (inactive) in test [4] and 0.00382 (inactive) in test [6]. In addition, in test [5], the NADPH fluorescence slope is -0.00016 (inactive).
Consider `O=S(=O)(c1ccc(Br)s1)N1CCCCC1`, for which the cell count in test [1] was determined as 479. Also, the inhibition was -1.6% (inactive) in test [1], 0.6% (inactive) in test [3], 5.16% (inactive) in test [7] and 9.33% (inactive) in test [8]. Besides, in test [2], the inhibition of aggregation was -18.8% (inactive). For the same molecule, the nuclei count in test [2] is 100%; in test [3], 106%. Further, the fluorescence slope was -0.615 (inactive) in test [4] and 0.00346 (inactive) in test [6]. Further, in test [5], the NADPH fluorescence slope was 4.4e-05 (inactive).
`O=C(OCC(=O)N1CCCC1)c1cncc(Br)c1`: in test [1], the cell count turned out to be 682. Also, the inhibition was 16.5% (inactive) in test [1], 35.3% (inactive) in test [3], 11.4% (inactive) in test [7] and 0.097% (inactive) in test [8]. Besides, in test [2], the inhibition of aggregation is 23.5% (inactive). In addition, the nuclei count in test [2] was determined as 83%; in test [3], 102%. The fluorescence slope in test [4] is -0.207 (inactive); in test [6], 0.00528 (inactive). In test [5], the NADPH fluorescence slope was -2.4e-05 (inactive).
Regarding `Cc1cc(C)n(CCCNC(=O)c2ccc3c(c2)NC(=O)CS3)n1`, the cell count in test [1] was found to be 722. For the same molecule, the inhibition in test [1] is -0.6% (inactive); in test [3] it was 10.7% (inactive); in test [7], 14.3% (inactive); in test [8], 28.3% (inactive). In addition, in test [2], the inhibition of aggregation is -34.8% (inactive). Besides, the nuclei count in test [2] was determined as 87.8%; in test [3], 106%. Further, the fluorescence slope was -0.416 (inactive) in test [4] and 0.00708 (inactive) in test [6]. The NADPH fluorescence slope in test [5] was -1.2e-05 (inactive).
As for `O=C(CSc1nc(C2CCCCC2)n(-c2ccccc2)n1)NCCN1C(=O)CSC1=O`, the cell count in test [1] stood at 382. Besides, the inhibition in test [1] was -5.9% (inactive); in test [3], -13.3% (inactive); in test [7], 15.1% (inactive); in test [8] it was 23.3% (inactive). Also, in test [2], the inhibition of aggregation is 8% (inactive). Besides, the nuclei count came to 112% in test [2] and 140% in test [3]. The values for the fluorescence slope in test [4] and in test [6] were -0.572 (inactive) and 0.00728 (inactive), respectively. Further, the NADPH fluorescence slope in test [5] was -4.9e-05 (inactive).
In the case of `Cc1nn(-c2nc3ccccc3[nH]2)c(N)c1-c1ccccc1`, the cell count in test [1] is 666. The inhibition was -7.5% (inactive) in test [1], -105% (inactive) in test [3], -38.3% (inactive) in test [7] and -134% (inactive) in test [8]. In test [2], the inhibition of aggregation was -12.6% (inactive). Moreover, the nuclei count in test [2] and in test [3] was 110% throughout. For the same molecule, the fluorescence slope was -0.47 (inactive) in test [4] and 0.00573 (inactive) in test [6]. The NADPH fluorescence slope in test [5] was -2.8e-06 (inactive).
